Experimental data published in paper PMC2605016 (Structure (London, England : 1993), 2008).

How the values were obtained:
[1] = CaM pull-down assay with lens membranes; format: binding, lamb; details: Ca^2+ treated lens pellets, molar excess EGTA, data not shown
How it was run: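 Lamb lens fiber-cell membranes (2mg/ml total protein) were incubated with recombinant vertebrate CaM (0.67mg/ml) in 10mM Tris pH 8.0, 10mM CaCl2 for 30 minutes at 37°C. Binding was stopped on ice, and free CaM was removed by centrifugation at 10,000xg with 4 pellet washes. Molar excess EGTA was then added to the Ca2+-treated pellets. CaM was detected by SDS-PAGE with silver staining and by western blot.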

15N-CaM = 15N-CaM (Homo sapiens, UniProt P0DP23); assay: NMR titration of 15N-CaM with AQP0 peptides; format: binding, vertebrate; details: 25°C, pH 6.5, Ca^2+, data not shown
calmodulin (CaM) = assay: 15N-HSQC NMR titration of 15N-CaM; details: reference: unmodified AQP0CBD peptide, second binding event (1:2); sites S235

O=C(O)CN(CCOCCOCCN(CC(=O)O)CC(=O)O)CC(=O)O [EGTA]
removal of membrane-bound CaM by EGTA [1]: efficiently removed

AQP0loop: peptide corresponding to a cytosolic AQP0 loop, residues 148–158, negative control (TYDERRNGRLG)
interaction of control peptide with CaM (15N-CaM): no interaction

Aquaporin-0 (AQP0, MIP) 223-242 (from UniProt Q6J8I9) S235-P peptide, second binding event (1:2)
KD (calmodulin (CaM)): weaker; reference 6.5 ± 5.5 × 10−6
